Test results: ChEMBL document CHEMBL4359929, “Piperidine and piperazine inhibitors of fatty acid amide hydrolase targeting excitotoxic pathology” (Bioorg Med Chem, 2019)
Activity calls are given as the source filed them. No cut-off for these calls is given here.

What was measured:
[1] = Selectivity ratio of IC50 for human recombinant His-tagged MGL expressed in Escherichia coli BL21 DE3 cells to IC50 for rat recombinant His/GST-tagged FAAH expressed in Escherichia coli cells by fluorescence based assay
[2] = Stability in mouse gastric fluid assessed as half life; assay type: ADME, tissue-based, Gastric juice
In short: (§1)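 Stability assessed as half-life in human, rat and mouse plasma and gastric fluid, and in human, rat and mouse liver microsomal preparations.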

[3] = Stability in human plasma assessed as half life; assay type: ADME, cell-free; in short: as §1
[4] = biological target: T1, Fatty-acid amide hydrolase 1 (Homo sapiens, UniProt O00519); assay: Inhibition of human recombinant MBP-tagged FAAH expressed in Escherichia coli cells using AAMCA as substrate incubated for 15 mins followed by substrate addition and measured after every 20 mins for 4 hrs by fluorescence based assay
T1 sequence (O00519 whole entry): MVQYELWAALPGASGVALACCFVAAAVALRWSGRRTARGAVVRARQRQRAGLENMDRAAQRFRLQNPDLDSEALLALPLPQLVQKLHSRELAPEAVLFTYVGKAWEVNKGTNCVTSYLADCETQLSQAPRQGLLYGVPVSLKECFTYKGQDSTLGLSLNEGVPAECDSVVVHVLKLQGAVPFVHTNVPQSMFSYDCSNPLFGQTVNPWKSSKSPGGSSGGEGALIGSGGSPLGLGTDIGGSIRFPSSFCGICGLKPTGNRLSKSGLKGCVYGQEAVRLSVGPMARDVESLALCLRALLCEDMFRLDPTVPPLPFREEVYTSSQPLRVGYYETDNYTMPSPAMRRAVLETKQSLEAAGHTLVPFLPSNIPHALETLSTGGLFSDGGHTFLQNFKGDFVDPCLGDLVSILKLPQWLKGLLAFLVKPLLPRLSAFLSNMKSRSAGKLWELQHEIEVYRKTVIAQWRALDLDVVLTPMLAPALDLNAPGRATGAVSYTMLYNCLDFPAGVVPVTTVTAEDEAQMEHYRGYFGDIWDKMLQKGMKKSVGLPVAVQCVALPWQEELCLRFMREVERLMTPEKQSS
In short: (§2)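 Fluorescent enzyme assay in throughput format. Human recombinant FAAH or purified rat FAAH used arachidonoyl 7-amino-4-methylcoumarin amide as substrate; human recombinant MGL was run by a similar fluorometric procedure.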

[5] = Stability in human gastric fluid assessed as half life; assay type: ADME, tissue-based, Gastric juice; in short: as §1
[6] = biological target: Cannabinoid receptor 1 (Rattus norvegicus) (UniProt P20272); assay: Displacement of [3H]CP55940 from CB1 receptor in rat brain by competition-equilibrium binding analysis; assay type: tissue-based
In short: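 Rat brain membranes as CB1 source; competition-equilibrium binding against [3H]CP-55,940.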

[7] = biological target: Cannabinoid receptor 2 (Mus musculus) (UniProt P47936); assay: Displacement of [3H]CP55940 from mouse CB2 receptor expressed in HEK293 cells by competition-equilibrium binding analysis; assay type: cell-based
In short: (§3)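 HEK293 cell membranes expressing mouse or human CB2; competition-equilibrium binding against [3H]CP-55,940.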

[8] = biological target: Cannabinoid receptor 2 (Homo sapiens) (UniProt P34972); assay: Displacement of [3H]CP55940 from human CB2 receptor expressed in HEK293 cells by competition-equilibrium binding analysis; assay type: cell-based; in short: as §3
[9] = biological target: T2, Monoglyceride lipase (Rattus norvegicus) (UniProt Q8R431); assay: Inhibition of MGL in rat brain membrane at 1 to 10 uM incubated for 30 mins followed by incubation with FP-Rh probe for 45 mins by ABPP assay; assay type: cell membranes
T2 sequence (whole entry): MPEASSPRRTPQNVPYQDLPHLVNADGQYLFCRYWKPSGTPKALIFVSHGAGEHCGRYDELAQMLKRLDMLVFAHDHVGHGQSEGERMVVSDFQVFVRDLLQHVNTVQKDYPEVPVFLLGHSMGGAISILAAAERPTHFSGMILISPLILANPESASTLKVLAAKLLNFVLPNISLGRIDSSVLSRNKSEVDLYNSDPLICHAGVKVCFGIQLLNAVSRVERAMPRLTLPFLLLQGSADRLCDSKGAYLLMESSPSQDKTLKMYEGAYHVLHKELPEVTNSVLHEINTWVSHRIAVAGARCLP
In short: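 Gel-based competitive ABPP on rat brain membrane homogenates (10 mg/mL protein). Compound at 1 and 10 μM or DMSO for 30 min at room temperature, then 10 μM rhodamine-tagged fluorophosphonate probe for 45 min at room temperature. FAAH was run with a reference FAAH inhibitor at 10 μM as positive control. Serine hydrolase labelling read by in-gel fluorescence.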

[10] = biological target: T3, Fatty-acid amide hydrolase 1 (Rattus norvegicus, UniProt P97612); assay: Inhibition of rat recombinant His/GST-tagged FAAH expressed in Escherichia coli cells using AAMCA as substrate incubated for 15 mins followed by substrate addition and measured after every 20 mins for 4 hrs by fluorescence based assay; in short: as §2
T3 sequence (P97612 whole entry): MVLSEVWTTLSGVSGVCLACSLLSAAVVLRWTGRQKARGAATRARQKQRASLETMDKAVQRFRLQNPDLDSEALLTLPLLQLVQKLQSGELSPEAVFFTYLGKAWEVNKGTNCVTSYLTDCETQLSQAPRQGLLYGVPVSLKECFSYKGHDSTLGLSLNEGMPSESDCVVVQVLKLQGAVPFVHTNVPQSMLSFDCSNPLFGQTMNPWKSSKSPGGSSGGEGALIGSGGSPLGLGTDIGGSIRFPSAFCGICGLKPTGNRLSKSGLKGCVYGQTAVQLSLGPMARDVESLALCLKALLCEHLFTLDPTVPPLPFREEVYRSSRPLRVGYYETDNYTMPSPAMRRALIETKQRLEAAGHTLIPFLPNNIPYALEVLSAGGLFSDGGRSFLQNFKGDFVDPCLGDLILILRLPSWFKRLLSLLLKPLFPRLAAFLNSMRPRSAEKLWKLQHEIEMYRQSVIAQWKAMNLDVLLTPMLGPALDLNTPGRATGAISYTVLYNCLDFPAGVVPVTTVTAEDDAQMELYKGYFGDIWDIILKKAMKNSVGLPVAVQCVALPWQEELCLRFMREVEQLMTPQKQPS

[11] = Stability in mouse liver microsomes assessed as half life; assay type: ADME, Microsome; in short: as §1
[12] = Stability in rat gastric fluid assessed as half life; assay type: ADME, tissue-based, Gastric juice; in short: as §1
Hippocampus [13] = assay: (§4) Neuroprotective activity against Sprague-Dawley rat hippocampus assessed as decrease in KA-induced excitotoxicity by measuring increase in GluR1 level at 3 to 30 uM preincubated for 1 hr followed by KA stimulation for 2 hrs in continued presence of compound followed by KA wash out and then further incubation with compound for 24 hrs by immunoblot analysis; assay type: functional, tissue-based
In short: (§5)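 Sprague-Dawley rat hippocampal slices (400 μm, postnatal day 12) cultured 18–20 days at 37 °C, 5% CO2. Pretreated 60 min with 3–30 μM compound or 0.1% DMSO, then 60 μM kainic acid for 2 h with compound. Three washouts, then 24 h recovery with 30 μM compound. Harvested in groups of 7–9; GluR1, synaptophysin and synapsin IIb by immunoblot with optical density. Unpaired t-tests.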

Hippocampus [14] = assay: as §4, with “syn IIb” for “GluR1”; assay type: functional, tissue-based; in short: as §5
[15] = Stability in mouse plasma assessed as half life; assay type: ADME, cell-free; in short: as §1

Sequence of Cannabinoid receptor 2 (Homo sapiens) (P34972 whole entry): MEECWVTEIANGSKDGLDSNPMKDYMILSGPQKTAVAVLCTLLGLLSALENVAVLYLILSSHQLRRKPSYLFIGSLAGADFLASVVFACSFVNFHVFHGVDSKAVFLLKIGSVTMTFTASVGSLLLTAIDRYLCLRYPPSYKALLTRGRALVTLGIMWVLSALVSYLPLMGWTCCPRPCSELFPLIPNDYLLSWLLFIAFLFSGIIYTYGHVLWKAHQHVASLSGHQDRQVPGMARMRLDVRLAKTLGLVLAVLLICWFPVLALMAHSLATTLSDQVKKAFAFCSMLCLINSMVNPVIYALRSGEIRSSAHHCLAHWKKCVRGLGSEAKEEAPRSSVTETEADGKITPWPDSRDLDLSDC
Sequence of Cannabinoid receptor 2 (Mus musculus) (P47936 whole entry): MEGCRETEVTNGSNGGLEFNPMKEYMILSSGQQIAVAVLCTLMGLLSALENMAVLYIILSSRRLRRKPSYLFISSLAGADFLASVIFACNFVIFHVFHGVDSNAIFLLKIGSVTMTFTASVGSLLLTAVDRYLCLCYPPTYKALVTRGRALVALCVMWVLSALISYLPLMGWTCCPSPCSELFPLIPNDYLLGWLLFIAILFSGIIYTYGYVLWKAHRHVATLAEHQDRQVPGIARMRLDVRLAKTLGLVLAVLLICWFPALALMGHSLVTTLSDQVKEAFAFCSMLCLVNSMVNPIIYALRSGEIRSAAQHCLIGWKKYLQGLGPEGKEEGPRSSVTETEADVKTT
Sequence of Cannabinoid receptor 1 (Rattus norvegicus) (P20272 whole entry): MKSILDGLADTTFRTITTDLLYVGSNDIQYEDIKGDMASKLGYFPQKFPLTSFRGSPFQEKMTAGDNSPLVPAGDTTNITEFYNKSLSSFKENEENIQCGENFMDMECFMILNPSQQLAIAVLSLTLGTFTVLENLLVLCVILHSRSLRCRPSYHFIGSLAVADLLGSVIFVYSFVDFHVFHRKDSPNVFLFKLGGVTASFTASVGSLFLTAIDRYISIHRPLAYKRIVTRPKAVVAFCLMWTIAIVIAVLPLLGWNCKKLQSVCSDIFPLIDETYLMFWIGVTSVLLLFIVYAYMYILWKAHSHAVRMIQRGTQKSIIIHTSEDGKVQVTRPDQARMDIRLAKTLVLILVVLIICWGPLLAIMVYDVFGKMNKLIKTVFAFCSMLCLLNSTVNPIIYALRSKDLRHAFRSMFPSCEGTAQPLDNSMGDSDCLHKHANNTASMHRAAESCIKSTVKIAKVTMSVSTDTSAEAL

Row | SMILES | Ratio IC50 [1] | half-life [2] | half-life [3] | IC50 [4] | half-life [5] | Activity [6] | Activity [7] | Activity [8] | inhibition [9] | IC50 [10] | half-life [11] | half-life [12] | inhibition (Hippocampus [13]) | inhibition (Hippocampus [14]) | half-life [15]
1 | C[C@@H]1CN(c2ccc(F)cc2)CCN1C(=O)Oc1cccc(N2CCS(=O)(=O)CC2)c1 | > 1000 | > 1 h | > 1 h | 11.7 nM | > 1 h | inactive | inactive | inactive | inactive | 6.3 nM | 0.25 to 0.417 h | > 1 h | Active | Active | > 1 h
2 | O=C(Oc1cccc(N2CCS(=O)(=O)CC2)c1)N1CCC(c2ccc(N3CCC3)cc2)CC1 | > 1000 | > 1 h | > 1 h | 7.9 nM | > 1 h | inactive | inactive | inactive | inactive | 5.8 nM | 0.25 to 0.417 h | > 1 h | Active | Active | > 1 h
